Experiment [1] has as its system L5178Y. Description: Inhibition of P-glycoprotein expressed in mouse L5178Y cells measured by rhodamine 123 uptake assessed as fluorescence activity ratio relative to wild type mouse L5178 cells at 10 uM. The experiment is classed as cell-based. Summed up:
(§1)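 Mouse T lymphoma parental L5178 and P-gp-expressing L5178Y cells at 2 × 10^6 cells/mL in serum-free McCoy's 5A medium. Compound added from DMSO stock, 10 min at rt. Rhodamine 123 then added (final 5.2 µM), 20 min at 37 °C. Two PBS washes, 1 × 10^4 cells read by flow cytometry. Ratio = subline/parental fluorescence, each corrected to its untreated control.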

The test system of experiment [2] is L5178Y. Briefly: Inhibition of P-glycoprotein expressed in mouse L5178Y cells measured by rhodamine 123 uptake assessed as fluorescence activity ratio relative to wild type mouse L5178 cells at 1 uM. In kind it is cell-based. Summed up:
as §1

Another experiment is filed under the species Homo sapiens. Description: Induction of p-glycoprotein expression in human EPG 85-257 cells after 72 hrs by Western blot analysis. In kind it is functional, cell-based. In outline:
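Gastric carcinoma cells seeded at 5 × 10^5 cells/well and cultured 72 h with compound. Cells washed twice, proteins extracted with Triton X-100 and denatured 10 min at 95 °C. Protein quantified by amido black at 630 nm. 20 µg run on SDS-PAGE (4% stacking/6% resolving) and blotted. Probed with C219 (1:100) and peroxidase anti-mouse IgG (1:10000), chemiluminescence read-out. Anti-actin (1:50000) as loading control.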
In general terms: A western blot detects proteins with antibodies after separation by electrophoresis.

Eight compounds from ChEMBL document CHEMBL1140052, “Novel insight in structure-activity relationship and bioanalysis of P-glycoprotein targeting highly potent tetrakishydroxymethyl substituted 3,9-diazatetraasteranes” (J Med Chem, 2008) can be followed below.

The structures appear in SMILES notation. The source made the active and inactive calls. The calls are words filed in the database; no cut-off is given here.

Take `OC[C@]12C3N(Cc4ccc(OCc5ccccc5)cc4)C4[C@](CO)(C5N(Cc6ccc(OCc7ccccc7)cc6)C1[C@]3(CO)[C@H](c1ccccc1)[C@@]45CO)[C@H]2c1ccccc1`: the Ratio came to 28 in the experiment on L5178Y [1] and 2.3 with L5178Y [2].
On the same counts, the results for `OC[C@]12C3N(Cc4ccccc4)C4[C@](CO)(C5N(Cc6ccccc6)C1[C@]3(CO)[C@@H](c1ccccc1)[C@@]45CO)[C@@H]2c1ccccc1` are 29 and 4.1.
With `OC[C@]12C3N(Cc4ccccc4)C4[C@](CO)(C5N(Cc6ccccc6)C1[C@]3(CO)[C@H](c1cccc(OCc3ccccc3)c1)[C@@]45CO)[C@H]2c1cccc(OCc2ccccc2)c1`, the Ratio in the experiment with L5178Y [1] was 125; in the experiment with L5178Y [2] it was 65.
As for `COc1ccc([C@H]2[C@@]3(CO)C4N(Cc5ccccc5)C5[C@]2(CO)C2N(Cc6ccccc6)C3[C@]4(CO)[C@H](c3ccc(OC)cc3)[C@@]52CO)cc1`, the Ratio in the experiment with L5178Y [1] turned out to be 57; with L5178Y [2] it was 4.3. Also, the outcome in the experiment filed under Homo sapiens was inactive.
Regarding `OC[C@]12C3N(Cc4cccc(OCc5ccccc5)c4)C4[C@](CO)(C5N(Cc6cccc(OCc7ccccc7)c6)C1[C@]3(CO)[C@@H](c1ccccc1)[C@@]45CO)[C@@H]2c1ccccc1`, the Ratio was found to be 205 in the experiment with L5178Y [1] and 117 with L5178Y [2].
The corresponding values for `COc1ccc(CN2C3[C@]4(CO)C5N(Cc6ccc(OC)cc6)C6[C@](CO)(C2[C@@]6(CO)[C@@H](c2ccccc2)[C@@]35CO)[C@H]4c2ccccc2)cc1` are 13 and 3.5.
Consider `OC[C@]12C3N(Cc4ccccc4)C4[C@](CO)(C5N(Cc6ccccc6)C1[C@]3(CO)[C@H](c1ccc(OCc3ccccc3)cc1)[C@@]45CO)[C@H]2c1ccc(OCc2ccccc2)cc1`, for which the Ratio in the experiment on L5178Y [1] is 47; in the experiment with L5178Y [2], 3.3.
On the same counts, the results for `COc1ccc(CCN(C)CCCC(C#N)(c2ccc(OC)c(OC)c2)C(C)C)cc1OC` (configuration not stated) are 4.1 and 2.1.
